From PubChem
An excerpt weighted towards active compounds, which were near 1.8% of everything screened.
PERK inhibitor = block of dimerizer-induced PERK translation repression, primary screen, PERK inhibitor project, CHO PERK-DD cells, SEAP luminescence, HTS. Eukaryotic translation initiation factor 2-alpha kinase 3 (Homo sapiens), Q9NZJ5. CHO PERK-DD fusion, SEAP luminescence translation reporter. inhibition, % at 5.6 µM. actives 0.17% (n = 220,000). AID 1416, 2008;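 active = inhibition above the mean inhibition of all tested compounds plus 3 SD, set separately per screening campaign, cut at about 2.9% in these data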;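 note: PERK kinase domain activated by AP20187 dimerizer at 100 nM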
Target sequence (Q9NZJ5 whole entry, looked up, the tested form may be a part): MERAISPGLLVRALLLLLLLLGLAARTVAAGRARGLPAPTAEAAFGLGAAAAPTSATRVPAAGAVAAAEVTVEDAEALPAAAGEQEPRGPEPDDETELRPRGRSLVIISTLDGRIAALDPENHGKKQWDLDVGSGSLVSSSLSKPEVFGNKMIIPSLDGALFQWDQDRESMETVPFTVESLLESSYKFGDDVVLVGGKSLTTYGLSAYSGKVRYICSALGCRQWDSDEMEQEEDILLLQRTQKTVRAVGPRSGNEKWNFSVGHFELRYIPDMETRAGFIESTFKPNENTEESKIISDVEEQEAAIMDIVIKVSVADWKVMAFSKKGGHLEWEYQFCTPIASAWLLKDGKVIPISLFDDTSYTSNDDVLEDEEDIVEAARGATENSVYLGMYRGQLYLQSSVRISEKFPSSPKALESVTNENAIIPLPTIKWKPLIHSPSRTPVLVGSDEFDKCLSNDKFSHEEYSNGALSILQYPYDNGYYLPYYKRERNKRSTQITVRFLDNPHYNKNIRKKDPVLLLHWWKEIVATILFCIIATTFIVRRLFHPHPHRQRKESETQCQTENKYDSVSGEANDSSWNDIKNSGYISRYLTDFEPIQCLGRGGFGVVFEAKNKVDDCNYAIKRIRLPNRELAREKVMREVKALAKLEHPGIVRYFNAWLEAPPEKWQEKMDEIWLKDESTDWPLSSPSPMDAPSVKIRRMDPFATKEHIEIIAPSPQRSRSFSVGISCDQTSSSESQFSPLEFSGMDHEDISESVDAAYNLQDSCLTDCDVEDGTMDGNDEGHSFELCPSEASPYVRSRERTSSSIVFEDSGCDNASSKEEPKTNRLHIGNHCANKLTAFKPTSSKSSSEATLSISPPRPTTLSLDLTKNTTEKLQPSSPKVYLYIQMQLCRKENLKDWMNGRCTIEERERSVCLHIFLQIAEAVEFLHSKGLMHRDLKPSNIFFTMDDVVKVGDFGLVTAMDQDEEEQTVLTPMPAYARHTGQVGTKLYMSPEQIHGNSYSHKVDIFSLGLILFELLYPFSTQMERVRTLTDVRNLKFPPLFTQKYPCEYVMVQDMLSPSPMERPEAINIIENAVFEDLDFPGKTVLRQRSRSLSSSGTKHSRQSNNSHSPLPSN
STAT3 blocker = IL-6 driven STAT3 reporter inhibitors, primary screen, U3A cells, luciferase, luminescence, MLSCN library. IL-6 STAT3-luciferase reporter; host cell line lacks STAT1. inhibition, % at 5.5 µM. actives 0.89% (n = 190,000);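 active = inhibition above the mean inhibition across all screened compounds plus 3 SD, cut at about 44% in these data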
STAT3 act-1 = IL-6 driven STAT3 reporter potentiators, primary screen, U3A cells, luciferase, luminescence, MLSCN library; activation (% of control), % at 5.6 µM; IL-6 STAT3-luciferase reporter; 100% = signal with IL-6 EC80 alone; AID 871, 2007; actives 0.91% (n = 190,000);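 active = activation above the screen-wide mean of compound activation plus 3 SD, cut at about 130% in these data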
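Test system: STAT3-luciferase reporter U3A cells; Detection: reporter luminescence signal; Times: 1 h compound pre-exposure, 6 h IL-6 stimulation, 37 °C; Benchmarks: IL-6-only high control; Also added: IL-6 stimulus at 33 ng/mL final.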
STAT1 blocker = STAT1 signaling inhibitors, primary screen, cell-based, HTS, luciferase reporter; NIH 3T3 STAT1-luciferase reporter, IFN-gamma, luminescence; inhibition, % at 5.5 µM; actives 0.35% (n = 200,000);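 active = inhibition above a set limit, the mean inhibition across all tested compounds plus 3 SD, cut at about 34% in these data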
STAT3 act-2 = STAT3 reporter potentiators, retest of hits, confirmation, U3A cells, luciferase, luminescence. potentiation (% of control), % at 5.7 µM. shares compounds with STAT3 act-1. AID 1267, 2008. actives 64% (n = 1,200). IL-6 potentiation; U3A cells lack STAT1; 100 means same as IL-6 alone;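 active = percent activation of the STAT3 luciferase reporter above a set limit taken from the earlier primary screen, cut at about 130% in these data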
NFkB act STAT3ct = NF-kB reporter activators in human cells, counter-screen for STAT3 activator project. actives 11% (n = 1,200). shares compounds with STAT3 act-1. NF-kappaB reporter activation. activation (% of control), % at 5.7 µM; in the data active = activation above about 120%;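 note: reporter induced by TNF-alpha stimulation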
STAT1 act = STAT1 reporter activators, IFN-gamma induced, counter-screen for STAT3 activator project, cell-based, NIH 3T3, luciferase luminescence | NIH 3T3 STAT1-luciferase reporter | activation (% of control), % at 5.7 µM | actives 13% (n = 1,200) | shares compounds with STAT3 act-1 | AID 1318, 2008;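 active = activation above the solvent-only control well mean plus 3 SD, set per screening run, cut at about 120% in these data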
Hits are given with their value.

Screening CN(C)C(=O)CSc1cnc2ccccc2n1 returned PERK inhibitor inactive, STAT3 blocker inactive, STAT3 act-1 inactive and STAT1 blocker inactive.
Cc1ccc(C)c(N(CC(=O)NCCC2=CCCCC2)S(C)(=O)=O)c1 was read as PERK inhibitor inactive, STAT3 blocker inactive, STAT3 act-1 inactive and STAT1 blocker inactive.
COC(=O)c1sccc1NC(=S)OC was read as PERK inhibitor inactive.
Nc1nnc(Cc2c[nH]c3ccccc23)s1 was read as PERK inhibitor inactive, STAT3 blocker inactive, STAT3 act-1 142.6, STAT1 blocker inactive, STAT3 act-2 154.2, NFkB act STAT3ct inactive and STAT1 act inactive.
For CCOC(=O)c1[nH]c2ccccc2c1NC(=S)Nc1cccc(C)c1 the results were PERK inhibitor inactive, STAT3 blocker inactive, STAT3 act-1 163, STAT1 blocker inactive, STAT3 act-2 155, NFkB act STAT3ct inactive and STAT1 act inactive.
Screening Fc1cccc(-c2nnn3c2nc(Cl)c2ccccc23)c1 returned PERK inhibitor inactive, STAT3 blocker inactive, STAT3 act-1 165.1, STAT1 blocker inactive, STAT3 act-2 183.2, NFkB act STAT3ct inactive and STAT1 act inactive.
COC(=O)c1sccc1NC(=O)c1ccc(Cl)s1 was read as PERK inhibitor inactive, STAT3 blocker inactive, STAT3 act-1 143, STAT1 blocker inactive, STAT3 act-2 176, NFkB act STAT3ct 121 and STAT1 act inactive.
`Cc1ccc(-c2nc(N)n(C(=O)c3cccs3)n2)cc1` gave PERK inhibitor inactive, STAT3 blocker inactive, STAT3 act-1 147.9, STAT1 blocker inactive, STAT3 act-2 inactive, NFkB act STAT3ct inactive and STAT1 act inactive.
`CCC(=O)NC(Nc1nc(C)cs1)(C(=O)OC)C(F)(F)F` (stereo not given) gave PERK inhibitor inactive, STAT3 blocker inactive, STAT3 act-1 inactive and STAT1 blocker inactive.
Screening Cc1ccc(-c2cc(=O)c3cc(F)ccc3[nH]2)cc1 returned PERK inhibitor inactive, STAT3 blocker inactive, STAT3 act-1 inactive and STAT1 blocker inactive.
`Cc1nn(CCC(=O)NNC(=S)Nc2ccc([N+](=O)[O-])cc2)c(C)c1[N+](=O)[O-]` gave PERK inhibitor inactive, STAT3 blocker inactive, STAT3 act-1 140, STAT1 blocker inactive, STAT3 act-2 136, NFkB act STAT3ct inactive and STAT1 act inactive.
For O=C(Cc1cccs1)N/N=C/C(Cl)=C/c1ccccc1 the results were PERK inhibitor inactive, STAT3 blocker inactive, STAT3 act-1 inactive and STAT1 blocker inactive.
For CCc1c(C)sc(NC(=O)c2ccco2)c1C(=O)N1CCOCC1 the results were PERK inhibitor inactive, STAT3 blocker inactive, STAT3 act-1 137.6, STAT1 blocker inactive, STAT3 act-2 inactive, NFkB act STAT3ct inactive and STAT1 act inactive.
COc1ccccc1C(=O)NNC(=O)c1ccc(F)cc1 was read as PERK inhibitor inactive, STAT3 blocker inactive, STAT3 act-1 inactive and STAT1 blocker inactive.
Cc1noc(/C=C/N(C)C)c1S(=O)(=O)N1CCc2ccccc21 was read as PERK inhibitor inactive, STAT3 blocker inactive, STAT3 act-1 151, STAT1 blocker inactive, STAT3 act-2 139, NFkB act STAT3ct inactive and STAT1 act inactive.
For O=C(CS(=O)c1ccc(C(F)(F)F)cc1[N+](=O)[O-])Oc1ccccc1 (stereo not given) the results were PERK inhibitor inactive, STAT3 blocker inactive, STAT3 act-1 147, STAT1 blocker inactive, STAT3 act-2 inactive, NFkB act STAT3ct inactive and STAT1 act inactive.
c1ccc2[nH]c(-c3cscn3)nc2c1 was read as PERK inhibitor inactive, STAT3 blocker inactive, STAT3 act-1 inactive and STAT1 blocker inactive.
Screening CCn1c(C(C)NC(=O)c2cccs2)n[nH]c1=S (stereo not given) returned PERK inhibitor inactive, STAT3 blocker inactive, STAT3 act-1 inactive and STAT1 blocker inactive.
For CC1(C)CC(=O)C2=C(C1)N(c1ccccc1C#N)C(N)=C(C#N)C2c1cccs1 (stereo not given) the results were PERK inhibitor inactive, STAT3 blocker inactive, STAT3 act-1 140, STAT1 blocker inactive, STAT3 act-2 149, NFkB act STAT3ct inactive and STAT1 act inactive.
For COc1ccc(NC(=O)c2sc(SC)nc2N)cc1 the results were PERK inhibitor inactive, STAT3 blocker inactive, STAT3 act-1 136, STAT1 blocker inactive, STAT3 act-2 162, NFkB act STAT3ct 127 and STAT1 act 150.
CC(=O)Nc1ccc(S(=O)(=O)NNC(=O)c2cc3c4ccccc4n(C)c3s2)cc1 was read as PERK inhibitor inactive, STAT3 blocker inactive, STAT3 act-1 138.7, STAT1 blocker inactive, STAT3 act-2 142.2, NFkB act STAT3ct inactive and STAT1 act inactive.
For COc1ccc(S(=O)(=O)N2CCN(c3ccc4nnc(-c5ccccc5)n4n3)CC2)cc1 the results were PERK inhibitor inactive, STAT3 blocker inactive, STAT3 act-1 142.8, STAT1 blocker inactive, STAT3 act-2 inactive, NFkB act STAT3ct inactive and STAT1 act inactive.
For CCCn1c2ccccc2c2nnc(SCC(=O)OC)nc21 the results were PERK inhibitor inactive, STAT3 blocker inactive, STAT3 act-1 inactive and STAT1 blocker inactive.
Screening CCCn1c(NC(=O)c2ccc(C)cc2)nc2ccccc21 returned PERK inhibitor inactive, STAT3 blocker inactive, STAT3 act-1 inactive and STAT1 blocker inactive.
`CC(=O)NC(CCS(C)(=O)=O)C(=O)N1CCc2ccccc21` (stereo not given) gave PERK inhibitor inactive, STAT3 blocker inactive, STAT3 act-1 137, STAT1 blocker inactive, STAT3 act-2 inactive, NFkB act STAT3ct inactive and STAT1 act inactive.
Screening CN1CCN(CC(=O)Nc2nc3c(s2)CCCC3)CC1 returned PERK inhibitor inactive.
For O=C(CCl)N(Cc1ccccc1)c1ccccc1 the results were PERK inhibitor inactive, STAT3 blocker inactive, STAT3 act-1 inactive and STAT1 blocker inactive.
For CCOc1ccccc1C1CC(=O)Nc2cc3c(cc21)OCO3 (stereo not given) the results were PERK inhibitor inactive, STAT3 blocker inactive, STAT3 act-1 inactive and STAT1 blocker inactive.
CCn1cnc2scc(-c3ccccc3)c2c1=O was read as PERK inhibitor inactive, STAT3 blocker inactive, STAT3 act-1 inactive and STAT1 blocker inactive.
